Assay outcomes (PubChem)
Hep lipid drop = inhibitors of hepatocyte lipid droplet formation, primary screen, imaging, high-throughput imaging, BODIPY stain; AML12 mouse hepatocytes, oleate lipid droplets; inhibition, % at 6.5 µM; 240,000 tested, 0.4% active; AID 1656, 2009;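 active = lipid droplet intensity inhibited by at least 50%, with more than 500 cells counted; inconclusive = wells with under 300 cells, treated as cytotoxic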
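Test system: AML12 hepatocytes (mouse); reagent: oleate loading, 100 µM; dosing: one dose, 6.5 µM compound; incubation: overnight exposure; signal: fluorescence imaging, 20x objective, two fields per well; read-out basis: % inhibition of corrected integrated BODIPY droplet signal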
XBP1 UPR activ = activators of adaptive XBP1 UPR arm, primary screen, cell-based, CHO-XBP1 luciferase reporter, luminescence, uHTS; IRE1-XBP1 UPR activation; percent of tunicamycin response, DMSO as zero; activation, % at 20 µM; 330,000 tested, 0.33% active; AID 463104, 2010;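 active = versus positive control, 20 µM dose yields 30% or more activation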
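Signal: luciferase luminescence; Assay system: CHO-XBP1 luciferase reporter cells; Amount: one thousand reporter cells per well; Dosing: 20 µM single concentration, DMSO 1%; Benchmarks: high control tunicamycin 10 µg/mL final, low control DMSO vehicle only; Schedule: 6 h compound exposure at 37 °C, 5% CO2; Evaluation: percent activation relative to tunicamycin reference.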
TMEM16A act = TMEM16A chloride channel activators or potentiators, primary screen, cell-based, HTS; HEK293 TMEM16A/YFP-H148Q/I152L, iodide quench fluorescence; active compounds read low; B-score at 10 µM; 340,000 tested, 0.3% active; AID 623877, 2012;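 active = fluorescence-ratio B-score plate-corrected deviation score at least 3 library SD below zero, with starting fluorescence score within 5 deviations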;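 note: channel opened by trigger with iodide after compound preincubation; score built on the fluorescence ratio of max minus min over baseline; more negative score means more quench and so TMEM16A activation or potentiation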
TMEM16A inh = TMEM16A chloride channel inhibitors, primary screen, cell-based, HTS. Anoctamin-1 (Mus musculus), Q8BHY3. HEK293 TMEM16A/YFP iodide influx fluorescence, ionomycin. normalized B-score (activity score, 25-100; higher = stronger inhibition) at 10 µM. 310,000 tested, 1.2% active;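 active = ratio plate-corrected score three or more library SD toward inhibition, starting fluorescence score within five deviations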;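 note: score derived from kinetic fluorescence span divided by baseline fluorescence per well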
CHOP inh = inhibitors of CHOP promoter induction, primary screen, cell-based, unfolded protein response, luciferase reporter; CHO-K1 CHOP-promoter luciferase, tunicamycin-induced, 15-18 h; inhibition, % at 10 µM; 220,000 tested, 3.8% active; AID 2732, 2010;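 active = compounds that reduced the stress-induced luciferase reporter signal by more than about 70% of percent inhibition, limit read from the data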
CHOP UPR activ = activators of apoptotic CHOP UPR arm, primary screen, cell-based, CHO-CHOP luciferase reporter, luminescence, uHTS. UPR activation; percent of tunicamycin response over DMSO baseline. activation, % at 10 µM. 330,000 tested, 0.34% active. AID 449763, 2010;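 active = at 10 µM dose, activation of 40% or more, normalized to positive control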
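System: CHO-CHOP luciferase reporter cell line | Buffer or medium: F12 medium containing 10% fetal bovine serum | Doses: One dose, 10 µM in 0.5% DMSO | Times: 6 h compound exposure at 37 °C after overnight seeding | Signal: Luciferase luminescence | Read-out: % activation vs tunicamycin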
Hep lipid conf = hepatocyte lipid droplet accumulation inhibitors, confirmation, imaging, AML12 mouse hepatocytes, single concentration, high-content; shares compounds with Hep lipid drop; BODIPY lipid droplet imaging; droplets induced with 100 µM oleic acid; inhibition, % at 5.2 µM; 870 tested, 65% active; AID 463183, 2010;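 active = inhibition of lipid droplet metric at least 50%, with more than 300 cells in each of four replicates; inconclusive = wells under 300 cells, flagged as toxic or low count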
AML12 tox img = AML12 hepatocyte cytotoxicity, counter-screen for hepatic lipid droplet formation project, imaging, DAPI nuclear morphology imaging; shares compounds with Hep lipid drop; AML12 mouse hepatocytes; active compounds read high; cells fed 100 µM oleate overnight; z-score at 5 µM; 870 tested, 3% active; in the data active = z-score above about 6.3;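 note: compound exposure lasted overnight at 37 °C before fixation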
AML12 tox ATP = AML12 hepatocyte cytotoxicity, confirmation, cytotoxicity control for hepatic lipid droplet formation project, cell-based, single concentration | shares compounds with Hep lipid drop | AML12 mouse hepatocyte viability, ATP luminescence; cells loaded with 100 µM oleic acid | cytotoxicity, % at 50 µM | 530 tested, under 10 active;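 active = cytotoxicity above 50% in each of four replicates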;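 note: compound exposure lasted overnight at 37 °C before the ATP read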
Hits are given with their value. The list is not random: actives were taken first. Their share in the collection is about 4.2%.

What do the screens show for `COc1ccccc1C(=O)NNC(=S)NC(=O)c1cc(OC)c(OC)c(OC)c1`?
Hep lipid drop: inactive; XBP1 UPR activ: inactive; TMEM16A act: inactive; TMEM16A inh: inactive; CHOP inh: inactive; CHOP UPR activ: inactive

What do the screens show for `CC(C)CCOc1ccc(C(=O)NCC(c2ccco2)N(C)C)cc1` (stereo not given)?
Hep lipid drop: 54.3; XBP1 UPR activ: inactive; TMEM16A act: inactive; TMEM16A inh: inactive; CHOP UPR activ: inactive; Hep lipid conf: inactive; AML12 tox img: inactive

How did COCCNC(=O)NC1(C(F)(F)F)Oc2ccc(Cl)cc2O1 (stereo not given) do in these assays?
XBP1 UPR activ: inactive; TMEM16A act: inactive; TMEM16A inh: inactive; CHOP inh: inactive; CHOP UPR activ: inactive

How did COc1cccc(N=Nc2ccc3ccccc3c2O)c1 do in these assays?
Hep lipid drop: 74.9; XBP1 UPR activ: inactive; TMEM16A act: inactive; TMEM16A inh: inactive; CHOP UPR activ: inactive; Hep lipid conf: inactive; AML12 tox img: inactive; AML12 tox ATP: 60.9

Results for CS(=O)(=O)N(CC(=O)Nc1ccccc1Br)Cc1ccccc1 ?
Hep lipid drop: 56; XBP1 UPR activ: inactive; TMEM16A act: inactive; TMEM16A inh: inactive; CHOP UPR activ: inactive; Hep lipid conf: 67; AML12 tox img: inactive; AML12 tox ATP: inactive

Results for Cc1ccc(NC(=S)NNC(=S)Nc2ccc(C)cc2)cc1 ?
TMEM16A act: inactive

Results for CC(C)c1ccc(N(CC(=O)N2CCN(Cc3ccccc3)CC2)S(C)(=O)=O)cc1 ?
XBP1 UPR activ: inactive; TMEM16A act: inactive; TMEM16A inh: inactive; CHOP UPR activ: inactive

What do the screens show for `COC(=O)C1=CN(CC2CCCO2)C=C(C(=O)OC)C1c1cccc(O)c1` (stereo not given)?
Hep lipid drop: inactive; XBP1 UPR activ: inactive; TMEM16A act: inactive; TMEM16A inh: inactive; CHOP inh: inactive; CHOP UPR activ: inactive

What do the screens show for `CCOc1ccc(CCNC(=O)CCS(=O)(=O)c2ccc(C)cc2)cc1OCC`?
Hep lipid drop: 102; XBP1 UPR activ: inactive; TMEM16A act: inactive; TMEM16A inh: inactive; CHOP UPR activ: inactive; Hep lipid conf: 95; AML12 tox img: inactive; AML12 tox ATP: inactive

How did Cc1cc(NC(=O)c2cccc3ccccc23)cc(C)c1OCC(=O)N1CCOCC1 do in these assays?
Hep lipid drop: 61; XBP1 UPR activ: inactive; TMEM16A act: inactive; TMEM16A inh: inactive; CHOP inh: inactive; CHOP UPR activ: inactive; Hep lipid conf: 88; AML12 tox img: inactive; AML12 tox ATP: inactive

What do the screens show for `CCOC(=O)c1ccc(-n2c(C)nc3c(cnn3-c3ccccc3Cl)c2=O)cc1`?
Hep lipid drop: inactive; XBP1 UPR activ: inactive; TMEM16A act: inactive; TMEM16A inh: inactive; CHOP inh: inactive; CHOP UPR activ: inactive

What do the screens show for `O=C(Nc1ccccc1)c1ccc(NCC2CCCO2)c(S(=O)(=O)N2CCOCC2)c1` (stereo not given)?
Hep lipid drop: 50.6; XBP1 UPR activ: inactive; TMEM16A act: inactive; TMEM16A inh: inactive; CHOP inh: inactive; CHOP UPR activ: inactive; Hep lipid conf: inactive; AML12 tox img: inactive

How did COc1ccc(OC)c(/C=C/C(=O)N(C)CC(=O)Nc2ccc(C)cc2)c1 do in these assays?
Hep lipid drop: 59; XBP1 UPR activ: inactive; TMEM16A act: inactive; TMEM16A inh: inactive; CHOP inh: inactive; CHOP UPR activ: inactive; Hep lipid conf: 77; AML12 tox img: inactive; AML12 tox ATP: inactive

What do the screens show for `O=C(CSC1=NC2(CCCCCC2)N=C1c1ccccc1)Nc1ccc2c(c1)OCCO2`?
Hep lipid drop: 59; XBP1 UPR activ: inactive; TMEM16A act: inactive; TMEM16A inh: inactive; CHOP inh: inactive; CHOP UPR activ: inactive; Hep lipid conf: 69; AML12 tox img: inactive; AML12 tox ATP: inactive

What do the screens show for `CCOc1ccc(CCNC(=O)CCNS(=O)(=O)c2ccc(Br)cc2)cc1OCC`?
Hep lipid drop: 75; XBP1 UPR activ: inactive; TMEM16A act: inactive; TMEM16A inh: inactive; CHOP UPR activ: inactive; Hep lipid conf: 98; AML12 tox img: inactive; AML12 tox ATP: inactive

Results for COc1ccc(C(=O)CSc2nnc(CC(=O)Nc3ccccc3OC)n2C)cc1 ?
Hep lipid drop: 59.1; XBP1 UPR activ: inactive; TMEM16A act: inactive; TMEM16A inh: inactive; CHOP inh: inactive; CHOP UPR activ: inactive; Hep lipid conf: inactive; AML12 tox img: inactive; AML12 tox ATP: inactive

Results for CCCOc1ccc(C(=O)Nc2ccc(CN3CCOCC3)cc2)cc1 ?
Hep lipid drop: inactive; XBP1 UPR activ: inactive; TMEM16A act: inactive; TMEM16A inh: inactive; CHOP UPR activ: inactive

Results for CCc1ccc2c(c1)C(=O)CCC2 ?
TMEM16A act: inactive

What do the screens show for `COc1ccc(Cc2nc3ccc(C(=O)NCCCSC)cc3o2)cc1OC`?
Hep lipid drop: inactive; XBP1 UPR activ: inactive; TMEM16A act: inactive; TMEM16A inh: inactive; CHOP UPR activ: inactive

How did CC(C)C[C@H](NC(=O)c1cc2cc(Cl)ccc2n1C)C(=O)N1CCC(C(=O)O)CC1 do in these assays?
Hep lipid drop: inactive; TMEM16A act: inactive; TMEM16A inh: inactive

Results for COc1ccc(OC)c(NC(=O)Cc2coc3ccc4ccccc4c23)c1 ?
Hep lipid drop: 51; XBP1 UPR activ: inactive; TMEM16A act: inactive; TMEM16A inh: inactive; CHOP inh: inactive; CHOP UPR activ: inactive; Hep lipid conf: 85; AML12 tox img: inactive; AML12 tox ATP: inactive

Results for COc1nccnc1NS(=O)(=O)c1ccc(NCc2cc(Br)ccc2O)cc1 ?
Hep lipid drop: 64; XBP1 UPR activ: inactive; TMEM16A act: inactive; TMEM16A inh: inactive; CHOP UPR activ: inactive; Hep lipid conf: inactive; AML12 tox img: inactive
